# Assay outcomes: PubChem, Broad Institute
# In the library only some 4% were active in any assay of this set; here they are far more common.
# Statin myotox sup: suppressors of statin myotoxicity in C2C12 myotubes, primary screen, cell-based, single point, plate reader; C2C12 myotubes + simvastatin, ATP luminescence, 48 h; scaled: DMSO 0, geranylgeraniol control 100; rescue of ATP level, % at 7.49 µM; 0.78% of 330,000 active; AID 602340, 2012;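 active = mean ATP rescue above about 67%, or every replicate alone reaching that limit, limit read from the data, passing the limit was not always enough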;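 note: myotubes were challenged with 10 µM simvastatin during compound exposure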
# FGF22 binding: binders of human FGF22 protein, primary screen, FGF22 synaptogenesis inhibitor project, biophysical, thermal shift, single point. Fibroblast growth factor 22 (Homo sapiens), Q9HCT0. recombinant FGF22 thermal shift, SYPRO orange fluorescence; percent of sucrose octasulfate shift, DMSO zero. activity (Tm shift, normalised), % at 9.99 µM. 1.5% of 340,000 active. AID 651658, 2012;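 active = mean Tm shift, scaled 0 neutral to 100 positive control, at about 1.3% or above, every replicate too, limit read from the data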
# Target sequence (Q9HCT0 whole entry, looked up): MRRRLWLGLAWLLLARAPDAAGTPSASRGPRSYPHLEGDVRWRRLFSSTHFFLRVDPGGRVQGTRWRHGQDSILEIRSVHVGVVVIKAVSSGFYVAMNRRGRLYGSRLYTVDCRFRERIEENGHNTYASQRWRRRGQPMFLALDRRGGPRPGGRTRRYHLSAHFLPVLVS
# SIRT5 block: SIRT5 desuccinylase inhibitors, primary screen, biochemical, fluorescence imaging, single point, set 5; 1.1% of 330,000 active; NAD-dependent protein deacylase sirtuin-5, mitochondrial (Homo sapiens), Q9NXA8; inhibition, % at 15 µM; AID 652115, 2013; Purified SirT5, succinyl-peptide AMC, trypsin-coupled fluorescence; in the data active = inhibition above about 15%
# FN deposition inh: inhibitors of fibronectin matrix deposition, primary screen, AH1F cells, Alexa488-fibronectin fluorescence, plate reader; AH1F fibroblasts, overnight; inhibition, % at 12.6 µM; 0.086% of 350,000 active; AID 743247, 2014;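 active = mean inhibition across replicates of 30% or more, regardless of how many single replicates reach that level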;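 note: positive control wells lacked labelled fibronectin entirely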
#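 Measured by – fluorescence 485/525 nm · System – AH1F fibroblast monolayer, labelled fibronectin deposition · Amount – 10000 cells per well · Buffer or medium – serum-reduced DMEM (2% serum) · Doses – single dose, pinned · Also added – fluorescent fibronectin at 24 nM final · Schedule – 1 h cell attachment, overnight exposure to compound and label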
# E-sel inducer: E-selectin induction in HUVECs, primary screen, imaging, HUVEC, immunofluorescence imaging, single point; 0.37% of 260,000 active; activation, % at 7.58 µM; P16581; normalized: neutral wells 0, TNF-alpha wells 100; AID 686992, 2013;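 active = mean E-selectin-positive cell signal at least 10% of the positive control, reached in at least 60% of replicates, without over 20% cell loss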
#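 System: HUVEC / Compound: single concentration / Signal: immunofluorescence imaging / Read-out: percent E-selectin-positive cells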
# Ecoli rRNA inh: reduced GFP signal of wild-type E. coli, primary screen, bacterial rRNA inhibitor project, GFP/RFP fluorescence, OD600, single point; E. coli WT GFP vs humanized-ribosome RFP mutants, 24 h; active compounds read low; DMSO median 0, no signal -100; AID 720706, 2013; 1.6% of 350,000 active; GFP signal change (wild-type ribosome), % (concentration not given with the values);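 active = significant combined selectivity score with lowered wild-type GFP, culture density cut under 30%, mutant RFP and density less affected; inactive = any of these conditions unmet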
# Starred values were filed as active, the others as inactive; nt = no result shown.
SMILES,Statin myotox sup,FGF22 binding,SIRT5 block,FN deposition inh,E-sel inducer,Ecoli rRNA inh
COc1ccccc1-c1ccc([C@H]2[C@@H](CO)N(C(=O)NC3CCCCC3)[C@H]2C#N)cc1,-4,0,-2,8,0,-38
O=C(Nc1cccc(F)c1)C1CCCN(c2cnccn2)C1 (centres undefined),-22,0,-1,7,8,-1
CC1=Nc2cc(C(=O)NCC3CCCO3)ccc2Sc2ccc(Br)cc21 (centres undefined),-40,0,-3,5,2,-22*
Cc1nn(-c2ccccc2)cc1/C=N/NC(N)=S,nt,0,-1,2,nt,-21*
O=C(c1cccc(Cl)c1)C1CCCN(C(=O)c2ccc3c(c2)OCO3)C1 (centres undefined),30,0,-2,-5,nt,-11
COc1ccc(S(=O)(=O)N2CCCOC2CNC(=O)C(=O)NCc2ccco2)cc1C (centres undefined),0,44*,-3,9,nt,5
CC(C)CC#Cc1ccc2c(c1)O[C@H](CN(C)C(=O)C1CCCCC1)[C@H](C)CN([C@H](C)CO)S2(=O)=O,-32,0,3,-11,0,1
COC(=O)c1cc2c(c3c4cc(F)ccc4n(C(=O)c4ccccc4)c13)C(=O)N(Cc1ccco1)C2,nt,0,nt,4,1,4
Cc1cc(-c2cc(C)c(N)cc2C)c(C)cc1N,-4,0,19*,-7,1,-5
C[C@@H]1CN([C@@H](C)CO)C(=O)c2cc(NC(=O)Nc3ccc4c(c3)OCO4)ccc2O[C@@H]1CN(C)S(=O)(=O)c1cccs1,nt,0,7,9,0,-4
Cc1ccc(C(=O)NC(=S)Nc2ccccc2C(F)(F)F)cc1C,93*,nt,nt,nt,nt,nt
O=C(Nc1ccc(C(=O)O)cc1)/C(=C\C=C\c1ccccc1)NC(=O)c1ccccc1Br,nt,0,-7,10,-2,-16*
O=C(COC(=O)c1ccc2c(c1)C(=O)N(c1cccc3ncccc13)C2=O)c1ccc(Cl)cc1,5,44*,-2,-6,nt,10
O=C(C[C@H]1CC[C@@H]2[C@H](COC[C@@H](O)CN2S(=O)(=O)c2cccc(Cl)c2)O1)NCCCN1CCOCC1,12,0,nt,-4,0,-1
Cc1cc(C)n(-c2ccc(C(=O)Nc3cccc(S(=O)(=O)N(C)C)c3)cc2)n1,nt,0,-6,7,0,-24
CCCCn1nc2cc(C(=O)NCc3cc(C(F)(F)F)cc(C(F)(F)F)c3)ccc2c1OCC,26,44*,-2,1,0,4
C[C@@H]1CN([C@@H](C)CO)C(=O)c2cc(NS(=O)(=O)c3ccc(F)cc3)ccc2O[C@@H]1CN(C)Cc1ccccc1,-1,0,7,nt,0,1
CC(C)CC#Cc1ccc2c(c1)O[C@@H](CN(C)C(=O)NC1CCCC1)[C@H](C)CN([C@@H](C)CO)S2(=O)=O,nt,0,16*,-8,0,0
COc1ccc(OC)c(S(=O)(=O)Nc2cccc3ccccc23)c1,nt,0,-2,-7,0,-25*
COc1cc(NC(=O)CNC(=O)Cn2c(C)cc3ccccc3c2=O)cc(OC)c1OC,-2,0,-7,-3,nt,8
CCCOc1ccc(/C=N/NC(=S)Nc2ccccc2[N+](=O)[O-])c(O)c1,nt,nt,nt,8,0,nt
COc1cc2c(cc1OC)C(NC(=O)C(F)(F)F)CNC2=O (centres undefined),nt,43*,-1,7,1,23
CN1c2ccc(C3=CCCCC3)cc2[C@H]2[C@H](CCN2S(=O)(=O)c2ccccc2F)[C@@H]1CO,6,0,3,7,0,-1
O=C1Oc2ccccc2C(=O)/C1=C/N1CCN(c2ccccc2F)CC1,16,0,4,0,-4,-30*
Cc1ccc(S(=O)(=O)Nc2c(O)c3ccccc3oc2=O)cc1,6,0,-5,14,0,0
